Measurements from PMC4084622 (Journal of Medicinal Chemistry, 2014).
In brackets after ≈: the same amount, converted by molar mass. Like-named read-outs stand apart in the source and are kept apart here.

How the values were obtained:
S. cerevisiae = test: microbe, parasite or virus in culture; type: cell-based, Saccharomyces cerevisiae; conditions: for IC50: Saccharomyces cerevisiae
M. tuberculosis [1] = test: microbe, parasite or virus in culture; type: cell-based, Mycobacterium tuberculosis; conditions: for MIC: Mycobacterium tuberculosis
MCF-7 = test: cells; type: cell-based; conditions: Homo sapiens, MCF7, read-out: MCF-7 IC50
B. subtilis = test: microbe, parasite or virus in culture; type: cell-based; conditions: Bacillus subtilis
[2] = system: S. aureus (MRSA USA300 strain); test: microbe, parasite or virus in culture; type: cell-based; conditions: Staphylococcus aureus, MRSA|USA300, read-out: Sa MIC, MRSA USA300 strain
C. albicans = test: microbe, parasite or virus in culture; type: cell-based; conditions: Candida albicans
E. coli = test: microbe, parasite or virus in culture; type: cell-based; conditions: Escherichia coli
[3] = system: M. smegmatis cells, ATP synthesis; test: ATP/ADP determination in M. smegmatis cells; type: cell-based, Mycobacterium smegmatis
Summary of the method: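 Cells grown 8 h in Middlebrook 7H9-ADC-Tween 80 and diluted to OD600 of 2. Test compounds added at several concentrations, with incubation at 37 °C and 200 rpm. ATP/ADP ratio read with a commercial ADP/ATP ratio kit after 10 and 60 min.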

human SQS = biological target: T1, human SQS (Homo sapiens, UniProt P37268); test: Human SQS inhibition; type: biochemical
T1 sequence (P37268 1-417): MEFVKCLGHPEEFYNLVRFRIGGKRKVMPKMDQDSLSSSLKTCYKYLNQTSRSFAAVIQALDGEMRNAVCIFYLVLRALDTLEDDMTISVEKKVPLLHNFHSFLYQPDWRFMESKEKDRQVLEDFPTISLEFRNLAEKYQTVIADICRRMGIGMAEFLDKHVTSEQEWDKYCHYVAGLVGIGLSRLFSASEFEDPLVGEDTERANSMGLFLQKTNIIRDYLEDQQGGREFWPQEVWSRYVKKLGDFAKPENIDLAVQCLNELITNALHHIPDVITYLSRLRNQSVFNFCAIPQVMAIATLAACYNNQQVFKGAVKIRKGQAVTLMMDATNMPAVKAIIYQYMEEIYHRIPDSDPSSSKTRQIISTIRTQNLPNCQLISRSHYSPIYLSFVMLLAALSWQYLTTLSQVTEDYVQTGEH

SaCrtM = biological target: T2, SaCrtM (Staphylococcus aureus, UniProt A9JQL9); test: SaCrtM inhibition; type: biochemical, S. aureus
T2 sequence (A9JQL9 1-287): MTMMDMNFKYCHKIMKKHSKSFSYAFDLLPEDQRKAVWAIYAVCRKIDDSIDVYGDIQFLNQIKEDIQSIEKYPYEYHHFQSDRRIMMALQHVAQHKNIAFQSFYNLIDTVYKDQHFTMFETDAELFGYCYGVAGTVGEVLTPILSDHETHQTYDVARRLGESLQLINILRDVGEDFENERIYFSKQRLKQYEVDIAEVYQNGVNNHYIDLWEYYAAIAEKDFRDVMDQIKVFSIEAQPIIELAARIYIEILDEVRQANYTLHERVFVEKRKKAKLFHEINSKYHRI

M. smegmatis cells, ΔpH = type: cell-based, Mycobacterium smegmatis
E. coli IMVs, ΔpH = test: ΔpH collapse in E. coli inverted membrane vesicles; type: biochemical, Escherichia coli; conditions: qualitative
[4] = biological target: M. smegmatis MenA (MsMenA) (Mycolicibacterium smegmatis, UniProt A0QR52); conditions: read-out: MenA IC50; same assay as used here; cited from earlier work
M. smegmatis MenA (MsMenA), sequence (A0QR52 1-289): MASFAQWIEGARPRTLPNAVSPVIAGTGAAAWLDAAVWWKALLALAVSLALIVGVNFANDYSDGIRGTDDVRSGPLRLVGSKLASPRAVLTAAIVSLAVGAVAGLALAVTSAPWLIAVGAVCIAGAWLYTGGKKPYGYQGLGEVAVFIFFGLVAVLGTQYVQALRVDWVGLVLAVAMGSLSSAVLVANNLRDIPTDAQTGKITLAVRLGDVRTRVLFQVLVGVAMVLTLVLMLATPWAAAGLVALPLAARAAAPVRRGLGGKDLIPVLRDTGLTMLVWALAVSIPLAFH

M. tuberculosis [5] = conditions: cited from earlier work
M. smegmatis = conditions: cited from earlier work
[6] = biological target: M. smegmatis membrane dehydrogenases (NADH, deamino-NADH, succinate, lactate substrates); test: Dehydrogenase activities, MTT reduction, M. smegmatis membranes; type: biochemical, Mycobacterium smegmatis; conditions: in general (all substrates except malate)
[7] = biological target: M. tuberculosis cis-decaprenyl diphosphate synthase (Rv2361) (Mycobacterium tuberculosis, UniProt P9WFF7); test: cis-decaprenyl diphosphate synthase inhibition; type: biochemical
M. tuberculosis cis-decaprenyl diphosphate synthase (Rv2361), sequence (P9WFF7 whole entry): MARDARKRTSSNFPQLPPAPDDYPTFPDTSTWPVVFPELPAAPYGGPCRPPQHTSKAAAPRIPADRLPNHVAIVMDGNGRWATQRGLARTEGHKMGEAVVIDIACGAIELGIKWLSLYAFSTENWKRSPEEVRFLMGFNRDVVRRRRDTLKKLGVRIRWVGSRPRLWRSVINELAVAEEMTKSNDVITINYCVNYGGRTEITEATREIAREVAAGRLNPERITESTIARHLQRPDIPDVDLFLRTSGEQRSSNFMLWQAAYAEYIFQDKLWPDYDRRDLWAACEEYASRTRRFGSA

malate dehydrogenase = malate dehydrogenase (Mycolicibacterium smegmatis, UniProt A0QVL2); test: Malate dehydrogenase activity, MTT reduction, M. smegmatis membranes; type: biochemical, Mycobacterium smegmatis
malate dehydrogenase, sequence (A0QVL2 whole entry): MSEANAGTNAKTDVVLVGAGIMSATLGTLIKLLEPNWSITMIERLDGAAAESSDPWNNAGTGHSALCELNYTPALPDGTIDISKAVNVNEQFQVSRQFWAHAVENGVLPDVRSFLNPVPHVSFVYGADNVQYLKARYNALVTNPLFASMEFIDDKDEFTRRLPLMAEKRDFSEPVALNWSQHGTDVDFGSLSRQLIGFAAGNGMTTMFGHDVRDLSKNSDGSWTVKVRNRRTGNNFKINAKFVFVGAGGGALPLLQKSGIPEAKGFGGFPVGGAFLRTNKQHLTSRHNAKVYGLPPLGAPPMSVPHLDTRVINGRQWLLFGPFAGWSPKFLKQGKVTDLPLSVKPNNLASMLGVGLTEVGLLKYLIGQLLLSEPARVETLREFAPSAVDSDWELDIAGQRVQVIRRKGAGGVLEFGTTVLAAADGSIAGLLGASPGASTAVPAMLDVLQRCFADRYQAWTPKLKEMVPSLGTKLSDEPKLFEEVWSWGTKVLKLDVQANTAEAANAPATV

[8] = system: nonreplicating M. tuberculosis (streptomycin-starved 18b); type: cell-based, Mycobacterium tuberculosis; conditions: for effect on nonreplicating bacterial activity (CFU): 7 days
[9] = biological target: P. vivax geranylgeranyl diphosphate synthase (GGPPS) (Plasmodium vivax, UniProt A5K4U6); test: biochemical
P. vivax geranylgeranyl diphosphate synthase (GGPPS), sequence (A5K4U6 1-375): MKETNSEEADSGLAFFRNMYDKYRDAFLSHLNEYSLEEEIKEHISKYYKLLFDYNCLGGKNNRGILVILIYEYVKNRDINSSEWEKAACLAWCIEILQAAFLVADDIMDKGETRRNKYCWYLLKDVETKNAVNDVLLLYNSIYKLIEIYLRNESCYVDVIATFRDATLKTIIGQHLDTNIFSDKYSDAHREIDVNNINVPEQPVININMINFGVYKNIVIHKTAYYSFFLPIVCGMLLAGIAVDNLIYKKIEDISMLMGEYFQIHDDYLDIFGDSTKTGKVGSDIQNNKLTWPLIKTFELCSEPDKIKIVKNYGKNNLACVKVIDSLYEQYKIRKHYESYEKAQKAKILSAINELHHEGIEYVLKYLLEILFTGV

[10] = biological target: S. aureus farnesyl diphosphate synthase (FPPS) (Staphylococcus aureus, UniProt Q2FY48); test: biochemical
S. aureus farnesyl diphosphate synthase (FPPS), sequence (Q2FY48 1-293): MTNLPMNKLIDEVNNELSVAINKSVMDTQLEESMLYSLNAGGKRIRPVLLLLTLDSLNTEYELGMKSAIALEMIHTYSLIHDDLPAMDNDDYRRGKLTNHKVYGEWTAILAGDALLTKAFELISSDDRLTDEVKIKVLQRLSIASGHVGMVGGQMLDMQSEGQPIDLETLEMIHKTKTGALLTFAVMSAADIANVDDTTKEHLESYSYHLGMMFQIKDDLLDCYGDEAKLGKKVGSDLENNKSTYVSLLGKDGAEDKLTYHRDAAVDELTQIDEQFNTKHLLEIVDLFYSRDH

[11] = biological target: E. coli undecaprenyl diphosphate synthase (UPPS) (Escherichia coli, UniProt P60472); test: E. coli UPPS inhibition; type: biochemical
E. coli undecaprenyl diphosphate synthase (UPPS), sequence (P60472 whole entry): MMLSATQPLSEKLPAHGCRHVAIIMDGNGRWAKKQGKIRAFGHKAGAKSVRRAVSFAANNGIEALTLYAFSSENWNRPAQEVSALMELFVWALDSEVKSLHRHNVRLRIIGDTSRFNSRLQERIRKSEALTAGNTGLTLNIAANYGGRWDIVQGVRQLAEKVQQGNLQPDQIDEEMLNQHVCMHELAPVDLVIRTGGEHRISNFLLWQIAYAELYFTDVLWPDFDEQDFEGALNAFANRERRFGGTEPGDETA

[12] = biological target: M. tuberculosis cis-farnesyl diphosphate synthase (Rv1086) (Mycobacterium tuberculosis, UniProt P9WFF5); test: cis-farnesyl diphosphate synthase inhibition; type: biochemical
M. tuberculosis cis-farnesyl diphosphate synthase (Rv1086), sequence (P9WFF5 whole entry): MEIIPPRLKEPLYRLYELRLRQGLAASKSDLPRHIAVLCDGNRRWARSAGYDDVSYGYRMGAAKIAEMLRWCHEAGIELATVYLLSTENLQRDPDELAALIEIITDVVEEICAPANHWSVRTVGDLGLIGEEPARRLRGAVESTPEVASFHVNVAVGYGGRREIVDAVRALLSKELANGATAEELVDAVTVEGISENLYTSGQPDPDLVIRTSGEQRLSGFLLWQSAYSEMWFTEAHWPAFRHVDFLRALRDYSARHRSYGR

[13] = biological target: S. aureus undecaprenyl diphosphate synthase (UPPS) (Staphylococcus aureus, UniProt P60477); test: S. aureus UPPS inhibition; type: biochemical
S. aureus undecaprenyl diphosphate synthase (UPPS), sequence (P60477 whole entry): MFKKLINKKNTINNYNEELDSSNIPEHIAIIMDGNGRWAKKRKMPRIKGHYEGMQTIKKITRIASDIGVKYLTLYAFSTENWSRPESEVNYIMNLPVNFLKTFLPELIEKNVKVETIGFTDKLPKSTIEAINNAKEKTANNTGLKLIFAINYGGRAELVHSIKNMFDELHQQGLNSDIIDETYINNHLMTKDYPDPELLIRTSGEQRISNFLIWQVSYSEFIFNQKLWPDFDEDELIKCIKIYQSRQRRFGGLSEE

[14] = read-out: Mt MIC (in parentheses)
[15] = read-out: Sc IC50 (in parentheses)
[16] = read-out: Bs IC50 (in parentheses)
[17] = read-out: Ca IC50 (in parentheses)
[18] = read-out: Ec IC50 (in parentheses)

Structure (SMILES) | IC50 (S. cerevisiae; read-out: Sc IC50) [µg/mL] | MIC (M. tuberculosis [1]; read-out: Mt MIC) [µg/mL] | IC50 (MCF-7) [µg/mL] | IC50 (B. subtilis; read-out: Bs IC50) [µg/mL] | MIC [2] [µg/mL] | IC50 (C. albicans; read-out: Ca IC50) [µg/mL] | IC50 (E. coli; read-out: Ec IC50) [µg/mL] | further results
CC(C)=CCC/C(C)=C/CNCCOC1C2CC3CC(C2)CC1C3 (stereo not drawn) [compound 3] | 1.8 | 0.02 to 0.05 | 10 (≈ 30.2 µM) | 16 | ~8 (≈ 24.1 µM) | 12 | 2.8 | MIC (M. tuberculosis [1]; [14]): 0.06 to 0.15 µM; effect on ATP synthesis [3]: inhibition of ATP synthesis; activity (human SQS; human SQS, weak activity): ~100 µM; activity (SaCrtM; SaCrtM, weak activity): ~100 µM
CC(C)=CCC/C(C)=C/C[N+](C)(C)CCOC1C2CC3CC(C2)CC1C3.[I-] (stereo not drawn) [compound 7] | 15 | 0.78 | 3.2 | 4.2 | 8 | 18 | 37 | –
CC(C)=CCC/C(C)=C/COCCNC1C2CC3CC(C2)CC1C3 (stereo not drawn) [compound 4] | > 33 | ~0.2 | 112 (≈ 338 µM) | > 66 | > 120 | > 66 | 4.3 | IC50 (S. cerevisiae; [15]): > 100 µM; Mt MIC (M. tuberculosis [1]): 0.19 µg/mL; IC50 (B. subtilis; [16]): > 199 µM; IC50 (C. albicans; [17]): > 199 µM; activity (human SQS; human SQS, weak activity): ~100 µM; activity (SaCrtM; SaCrtM, weak activity): ~100 µM
CC(C)=CCC/C(C)=C/CNCCOc1cccc2ccccc12 [compound 12] | 3.7 | 6.2 | 7.1 (≈ 21.9 µM) | 2.4 | ~8 (≈ 24.7 µM) | 12 | 15 | –
CC(C)=CCC/C(C)=C/CNCCOc1ccccc1 [compound 11] | 3 | 6.2 | 6.3 (≈ 23 µM) | 17 | 32 (≈ 117 µM) | 20 | 60 | –
CC(C)=CCC/C(C)=C/CNCCCOC1C2CC3CC(C2)CC1C3 (stereo not drawn) [compound 6] | 2.7 | 1.6 | 3.4 (≈ 9.84 µM) | 3 | ~8 (≈ 23.2 µM) | 6.5 | 2.3 | –
CC(C)[C@@H]1NC(=O)[C@H](C)OC(=O)[C@@H](C(C)C)NC(=O)[C@@H](C(C)C)OC(=O)[C@H](C(C)C)NC(=O)[C@H](C)OC(=O)[C@@H](C(C)C)NC(=O)[C@@H](C(C)C)OC(=O)[C@H](C(C)C)NC(=O)[C@H](C)OC(=O)[C@@H](C(C)C)NC(=O)[C@@H](C(C)C)OC1=O [valinomycin] | – | – | – | – | – | – | – | effect on pH gradient (ΔpH) (M. smegmatis cells, ΔpH): no effect
CC(C)=CCC/C(C)=C/CNC(=O)COC1C2CC3CC(C2)CC1C3 (stereo not drawn) [compound 8] | > 69 | 0.78 | 12 (≈ 34.7 µM) | > 69 | > 120 | > 69 | > 345 | IC50 (S. cerevisiae; [15]): > 200 µM; IC50 (B. subtilis; [16]): > 200 µM; IC50 (C. albicans; [17]): > 200 µM; IC50 (E. coli; [18]): > 1000 µM
CC(C)=CCC/C(C)=C/CNCCO[C@@H]1C[C@@H]2CC[C@@]1(C)C2(C)C [compound 13] | 1 to 3 | – | 1.3 (≈ 3.9 µM) | 1.8 | ~8 (≈ 24 µM) | 6.3 | 12 | Sc IC50 (S. cerevisiae): 0.89 µg/mL; effect on pH gradient (ΔpH) (M. smegmatis cells, ΔpH): collapsed
CC(C)(C)c1cc(C=C(C#N)C#N)cc(C(C)(C)C)c1O [SF6847, reference compound] | – | – | – | – | – | – | – | effect on ΔpH (E. coli IMVs, ΔpH): very rapid (seconds) collapse in ΔpH
CC(C)=CCC/C(C)=C/COCC(=O)NC1C2CC3CC(C2)CC1C3 (stereo not drawn) [compound 9] | > 69 | 12 | 9.3 (≈ 26.9 µM) | 17 | > 120 | > 69 | > 345 | IC50 (S. cerevisiae; [15]): > 200 µM; IC50 (C. albicans; [17]): > 200 µM; IC50 (E. coli; [18]): > 1000 µM
CC(C)=CCC/C(C)=C/COCCOC1C2CC3CC(C2)CC1C3 (stereo not drawn) [compound 5] | > 332 | – | 73 (≈ 220 µM) | > 66 | > 64 | > 66 | > 332 | IC50 (S. cerevisiae; [15]): > 1000 µM; IC50 (B. subtilis; [16]): > 199 µM; IC50 (C. albicans; [17]): > 198 µM; IC50 (E. coli; [18]): > 1000 µM; effect on ΔpH (E. coli IMVs, ΔpH): no effect
C=CCN(C)CCCCCCOc1ccc(C(=O)c2ccc(Br)cc2)c(F)c1 [Ro 48-8071] | – | – | – | – | – | – | – | IC50 [4]: 9 µM
CC[C@@H](CO)NCCN[C@@H](CC)CO [compound 2, ethambutol] | – | – | – | – | – | – | – | Mt MIC (M. tuberculosis [5]): 2 µg/mL; Ms MIC (M. smegmatis): 1 µg/mL
CO[C@@H]1C[C@@H](C[C@H]2CC[C@H](C)[C@H]([C@@H](C)C(=O)O)O2)O[C@]2(O[C@](C)([C@H]3CC[C@@](C)([C@@H]4O[C@@H]([C@H]5O[C@@](O)(CO)[C@H](C)C[C@@H]5C)C[C@@H]4C)O3)C[C@H]2C)[C@@H]1C [nigericin] | – | – | – | – | – | – | – | effect on pH gradient (ΔpH) (M. smegmatis cells, ΔpH): collapsed
N#CC(C#N)=NNc1cccc(Cl)c1 [CCCP, m-chlorophenylcarbonyl cyanide phenylhydrazone] | – | – | – | – | – | – | – | effect on pH gradient (ΔpH) (M. smegmatis cells, ΔpH): collapsed
CC(C)=CCC/C(C)=C/CNCCOC(C)(C)C [compound 10] | 44 | 6.2 | 45 (≈ 178 µM) | > 50 | > 16 | > 50 | > 126 | IC50 (B. subtilis; [16]): > 198 µM; IC50 (C. albicans; [17]): > 198 µM; IC50 (E. coli; [18]): > 498 µM
CC(C)=CCC/C(C)=C/CNCCNC1C2CC3CC(C2)CC1C3 (stereo not drawn) [compound 1, SQ109] | – | 0.1 to 0.2 | 6 (≈ 18.2 µM) | 7.6 | > 120 | 3.3 | 2.8 | Sc IC50 (S. cerevisiae): 1.1 µg/mL; MIC (M. tuberculosis [1]; [14]): 0.3 to 0.6 µM; IC50 [6]: ~30 µg/mL (≈ 90.8 µM); IC50 [7]: ≥ 50 µM; IC50 (malate dehydrogenase): 30.3 µM; effect on nonreplicating bacterial activity (CFU) ([8]; 1 μg/mL, absence of MK-4): only a small effect; effect on nonreplicating bacterial activity (CFU) ([8]; 1 μg/mL, presence of 1 mM MK-4): essentially no effect; reduction of cell activity (CFU) ([8]; 10 μg/mL, 7 days exposure, absence of MK-4): ~4 log units; effect on nonreplicating bacterial activity (CFU) ([8]; 10 μg/mL, presence of 1 mM MK-4): small effect; IC50 [9]: ≥ 50 µM; IC50 [10]: ≥ 50 µM; IC50 [11]: ≥ 50 µM; IC50 [12]: ≥ 50 µM; IC50 [13]: ≥ 50 µM; effect on pH gradient (ΔpH) (M. smegmatis cells, ΔpH): collapsed; activity (human SQS): ~100 µM; activity (SaCrtM): ~100 µM
